Our source for the inhibition of growth and Ki values is ChEMBL document CHEMBL3046448, “Design and syntheses of novel phthalazin-1(2H)-one derivatives as acetohydroxyacid synthase inhibitors” (J Agric Food Chem, 2006).

In assay [1] the test system is Chenopodium album. As to the kind of experiment: Herbicidal activity against Chenopodium album assessed as growth inhibition at 150 g ai/ha applied as post-emergence treatment under green house conditions measured 15 days post compound treatment. The conditions noted are these: 360 h, read-out: GI. In kind it is functional. The method in brief: (§1)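 Post-emergence spray on pot-grown dicot weeds at the two-leaf stage in a greenhouse. Clay soil: pH 6.5, 1.6% organic matter, 37.3% clay, CEC 12.1 cmol/kg. Formulation: 100 g/L DMF/TW-80 emulsified concentrate, water-diluted to 150 g ai/ha. Untreated and DMF solvent controls. Visual inhibition rating at 15 days: ++ >80%, + 50-80%, − <50%.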

Assay [2] relates to Amaranthus retroflexus. Briefly: Herbicidal activity against Amaranthus retroflexus assessed as growth inhibition at 150 g ai/ha applied as post-emergence treatment under green house conditions measured 15 days post compound treatment. In kind it is functional. The conditions noted are these: 360 h, read-out: GI. The method in brief:
as §1

The test system of assay [3] is Brassica juncea. As to the kind of experiment: Herbicidal activity against Brassica juncea assessed as growth inhibition at 150 g ai/ha applied as post-emergence treatment under green house conditions measured 15 days post compound treatment. The conditions noted are these: 360 h, read-out: GI. In kind it is functional. The method in brief: as §1
Assay [4] has as its system Setaria viridis. Briefly: Herbicidal activity against Setaria viridis (green foxtail) assessed as growth inhibition at 150 g ai/ha applied as post-emergence treatment under green house conditions measured 15 days post compound treatment. In kind it is functional. The conditions noted are these: 360 h, read-out: GI. The essentials:
(§2)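 Monocot weeds grown in pots in a greenhouse and sprayed post-emergence at the one-leaf stage. Clay soil: pH 6.5, 1.6% organic matter, 37.3% clay, CEC 12.1 cmol/kg. Formulation: 100 g/L emulsified concentrate (DMF, TW-80) diluted with water to 150 g ai/ha. Untreated and DMF controls included. Growth inhibition scored visually after 15 days: ++ >80%, + 50-80%, − <50%.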

Assay [5] deals with Digitaria sanguinalis. As to the kind of experiment: Herbicidal activity against Digitaria sanguinalis (hairy crabgrass) assessed as growth inhibition at 150 g ai/ha applied as post-emergence treatment under green house conditions measured 15 days post compound treatment. In kind it is functional. The note with it: 360 h, read-out: GI. The essentials: as §2
Assay [6] has as its system Amaranthus retroflexus. As to the kind of experiment: Herbicidal activity against Amaranthus retroflexus assessed as growth inhibition at 150 g ai/ha applied as pre-emergence treatment 24 hr after weeds seeds sowing under green house conditions measured 15 days post compound treatment. In kind it is functional. The conditions noted are these: read-out: GI. The essentials: (§3)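 Pre-emergence spray applied 24 h after sowing weeds in pots in a greenhouse. Clay soil: pH 6.5, 1.6% organic matter, 37.3% clay, CEC 12.1 cmol/kg. Formulation: 100 g/L emulsified concentrate (DMF solvent, TW-80 emulsifier) diluted with water to 150 g ai/ha. Untreated and DMF-treated controls. Growth inhibition judged visually at 15 days: ++ >80%, + 50-80%, − <50%.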

The subject of assay [7] is Brassica juncea. As to the kind of experiment: Herbicidal activity against Brassica juncea assessed as growth inhibition at 150 g ai/ha applied as pre-emergence treatment 24 hr after weeds seeds sowing under green house conditions measured 15 days post compound treatment. In kind it is functional. The note with it: read-out: GI. The method in brief:
as §3

Assay [8] has as its system Setaria viridis. As to the kind of experiment: Herbicidal activity against Setaria viridis (green foxtail) assessed as growth inhibition at 150 g ai/ha applied as pre-emergence treatment 24 hr after weeds seeds sowing under green house conditions measured 15 days post compound treatment. Type of assay: functional. The note with it: read-out: GI. The method in brief:
as §3

In assay [9] the test system is Digitaria sanguinalis. Briefly: Herbicidal activity against Digitaria sanguinalis (hairy crabgrass) assessed as growth inhibition at 150 g ai/ha applied as pre-emergence treatment 24 hr after weeds seeds sowing under green house conditions measured 15 days post compound treatment. Type of assay: functional. The conditions noted are these: read-out: GI. The essentials:
as §3

In assay [10] the test system is Echinochloa crus-galli. As to the kind of experiment: Herbicidal activity against Echinochloa crus-galli (barnyard grass) assessed as growth inhibition at 150 g ai/ha applied as post-emergence treatment under green house conditions measured 15 days post compound treatment. In kind it is functional. The note with it: 360 h, read-out: GI. The essentials:
as §2

Assay [11] has as its system Chenopodium album. Briefly: Herbicidal activity against Chenopodium album assessed as growth inhibition at 150 g ai/ha applied as pre-emergence treatment 24 hr after weeds seeds sowing under green house conditions measured 15 days post compound treatment. Type of assay: functional. The conditions noted are these: read-out: GI. The essentials:
as §3

The subject of assay [12] is Echinochloa crus-galli. As to the kind of experiment: Herbicidal activity against Echinochloa crus-galli (barnyard grass) assessed as growth inhibition at 150 g ai/ha applied as pre-emergence treatment 24 hr after weeds seeds sowing under green house conditions measured 15 days post compound treatment. The note with it: read-out: GI. Type of assay: functional. The method in brief: as §3

Assay [13] addresses T1, Acetolactate synthase, chloroplastic (Arabidopsis thaliana, UniProt P17597).
T1 sequence (P17597 whole entry): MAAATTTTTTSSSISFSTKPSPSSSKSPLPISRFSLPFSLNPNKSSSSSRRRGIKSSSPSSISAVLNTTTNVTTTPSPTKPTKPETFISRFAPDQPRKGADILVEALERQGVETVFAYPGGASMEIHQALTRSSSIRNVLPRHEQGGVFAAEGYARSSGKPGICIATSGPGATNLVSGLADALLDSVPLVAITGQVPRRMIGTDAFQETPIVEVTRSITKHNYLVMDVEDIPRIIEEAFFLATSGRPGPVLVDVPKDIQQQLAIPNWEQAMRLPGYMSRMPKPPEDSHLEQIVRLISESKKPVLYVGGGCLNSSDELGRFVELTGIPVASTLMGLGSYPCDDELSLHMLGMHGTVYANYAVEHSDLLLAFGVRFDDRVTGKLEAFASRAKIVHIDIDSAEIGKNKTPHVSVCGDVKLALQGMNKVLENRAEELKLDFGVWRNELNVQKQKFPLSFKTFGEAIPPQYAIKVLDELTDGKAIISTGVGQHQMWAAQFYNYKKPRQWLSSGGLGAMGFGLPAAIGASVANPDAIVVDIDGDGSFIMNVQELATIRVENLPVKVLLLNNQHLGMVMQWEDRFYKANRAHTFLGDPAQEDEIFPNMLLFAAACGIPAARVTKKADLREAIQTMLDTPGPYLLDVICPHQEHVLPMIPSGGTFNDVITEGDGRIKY
As to the kind of experiment: Inhibition of wild type Arabidopsis thaliana acetohydroxyacid synthase.

A value given as a limit tells only on which side of the number the result lay.

For orientation: Ki means a dissociation constant, usually derived from enzyme kinetics or from competition with a known ligand. Regarding `CCOC(=O)Cn1nc(C)c2cccc(Oc3nc(OC)cc(OC)n3)c2c1=O`, the inhibition of growth at 150 g/ha in the assay with Chenopodium album [1] is 50%; with Amaranthus retroflexus [2] it was greater than 80%; in the assay with Brassica juncea [3], less than 50%; in the assay on Setaria viridis [4] it was greater than 80%; with Digitaria sanguinalis [5], 50%; in the assay with Amaranthus retroflexus [6] it was less than 50%. In addition, the inhibition of growth at 150 g/ha is less than 50% with Brassica juncea [7]; less than 50% in the assay on Setaria viridis [8]; less than 50% with Digitaria sanguinalis [9]; greater than 80% in the assay on Echinochloa crus-galli [10]; less than 50% in the assay on Chenopodium album [11]; less than 50% with Echinochloa crus-galli [12]. For the same molecule, the Ki in assay [13] amounted to 557 µM.
Regarding `COc1cc(OC)nc(Oc2cccc3c(C)n[nH]c(=O)c23)n1`, the inhibition of growth at 150 g/ha in the assay on Chenopodium album [1] is 50%; in the assay on Amaranthus retroflexus [2], greater than 80%; with Brassica juncea [3], less than 50%; with Setaria viridis [4] it was greater than 80%; in the assay with Digitaria sanguinalis [5] it was greater than 80%; in the assay on Amaranthus retroflexus [6], less than 50%. Moreover, the inhibition of growth at 150 g/ha in the assay with Brassica juncea [7] was less than 50%; in the assay with Setaria viridis [8], less than 50%; in the assay on Digitaria sanguinalis [9] it was less than 50%; with Echinochloa crus-galli [10] it was greater than 80%; in the assay with Chenopodium album [11], less than 50%; in the assay with Echinochloa crus-galli [12] it was less than 50%. Moreover, in [13], the inhibition constant (Ki) was determined as 789 µM.
For `COc1cc(OC)nc(Oc2cccc3c(C)nn(CC4OCCO4)c(=O)c23)n1`, the inhibition of growth at 150 g/ha was 50% in the assay on Chenopodium album [1]; greater than 80% with Amaranthus retroflexus [2]; 50% in the assay on Brassica juncea [3]; greater than 80% in the assay on Setaria viridis [4]; 50% in the assay on Digitaria sanguinalis [5]; less than 50% in the assay on Amaranthus retroflexus [6]. Further, the inhibition of growth at 150 g/ha is less than 50% in the assay with Brassica juncea [7]; less than 50% with Setaria viridis [8]; less than 50% with Digitaria sanguinalis [9]; 50% with Echinochloa crus-galli [10]; less than 50% with Chenopodium album [11]; less than 50% in the assay with Echinochloa crus-galli [12]. This molecule also came in with a Ki in assay [13] of 778 µM.
Regarding `COc1cc(OC)nc(Oc2cccc3c(C)nn(Cc4c(F)cccc4F)c(=O)c23)n1`, the inhibition of growth at 150 g/ha in the assay on Chenopodium album [1], in the assay with Amaranthus retroflexus [2], in the assay with Brassica juncea [3], with Setaria viridis [4], in the assay on Digitaria sanguinalis [5] and in the assay with Amaranthus retroflexus [6] was less than 50% throughout. Also, the inhibition of growth at 150 g/ha in the assay on Brassica juncea [7], with Setaria viridis [8], in the assay on Digitaria sanguinalis [9], with Echinochloa crus-galli [10], in the assay on Chenopodium album [11] and in the assay on Echinochloa crus-galli [12] was less than 50% in each case. Further, affinity in assay [13] was put at a Ki of 634 µM.
As to `COc1cc(OC)nc(Oc2cccc3c(C)nn(Cc4ccccc4)c(=O)c23)n1`, the inhibition of growth at 150 g/ha in the assay on Chenopodium album [1], in the assay with Amaranthus retroflexus [2], in the assay with Brassica juncea [3], with Setaria viridis [4], with Digitaria sanguinalis [5] and in the assay on Amaranthus retroflexus [6] was less than 50% each time. Moreover, the inhibition of growth at 150 g/ha in the assay on Brassica juncea [7], in the assay with Setaria viridis [8], with Digitaria sanguinalis [9], in the assay with Echinochloa crus-galli [10], in the assay with Chenopodium album [11] and in the assay on Echinochloa crus-galli [12] was less than 50% each time. The molecule further had a Ki in assay [13] of 822 µM.
`COc1cc(OC)nc(Oc2cccc3c(C)nn(Cc4ccc(Br)cc4F)c(=O)c23)n1`: the inhibition of growth at 150 g/ha in the assay with Chenopodium album [1], with Amaranthus retroflexus [2], in the assay on Brassica juncea [3], with Setaria viridis [4], with Digitaria sanguinalis [5] and in the assay with Amaranthus retroflexus [6] was less than 50% each time. Moreover, the inhibition of growth at 150 g/ha with Brassica juncea [7], in the assay on Setaria viridis [8], in the assay with Digitaria sanguinalis [9], in the assay on Echinochloa crus-galli [10], in the assay on Chenopodium album [11] and with Echinochloa crus-galli [12] was less than 50% in each case. In [13], this molecule had a Ki of 420 µM.
Take `COc1cc(OC)nc(Oc2cccc3c(C)nn(Cc4cccc(Cl)c4)c(=O)c23)n1`: the inhibition of growth at 150 g/ha with Chenopodium album [1] was 50%; in the assay with Amaranthus retroflexus [2], greater than 80%; in the assay on Brassica juncea [3] it was 50%; in the assay on Setaria viridis [4] it was less than 50%; in the assay with Digitaria sanguinalis [5] it was less than 50%; in the assay on Amaranthus retroflexus [6], less than 50%. In addition, the inhibition of growth at 150 g/ha in the assay on Brassica juncea [7] is less than 50%; with Setaria viridis [8], less than 50%; in the assay with Digitaria sanguinalis [9], less than 50%; in the assay with Echinochloa crus-galli [10] it was 50%; in the assay with Chenopodium album [11], less than 50%; with Echinochloa crus-galli [12], less than 50%. In [13], this molecule gave an inhibition constant Ki of 216 µM.
As to `COc1cc(OC)nc(Oc2cccc3c(C)nn(CC(=O)OC(C)(C)C)c(=O)c23)n1`, the inhibition of growth at 150 g/ha with Chenopodium album [1], in the assay with Amaranthus retroflexus [2], in the assay on Brassica juncea [3], in the assay on Setaria viridis [4], in the assay on Digitaria sanguinalis [5] and in the assay on Amaranthus retroflexus [6] was less than 50% each time. Moreover, the inhibition of growth at 150 g/ha with Brassica juncea [7], with Setaria viridis [8], with Digitaria sanguinalis [9], in the assay with Echinochloa crus-galli [10], in the assay with Chenopodium album [11] and with Echinochloa crus-galli [12] was less than 50% throughout. In assay [13], this molecule gave a Ki of 1560 µM.
On to `C=CCn1nc(C)c2cccc(Oc3nc(OC)cc(OC)n3)c2c1=O`, for which the inhibition of growth at 150 g/ha in the assay on Chenopodium album [1] is 50%; in the assay on Amaranthus retroflexus [2], greater than 80%; with Brassica juncea [3], less than 50%; in the assay with Setaria viridis [4], greater than 80%; with Digitaria sanguinalis [5] it was 50%; in the assay with Amaranthus retroflexus [6] it was less than 50%. Besides, the inhibition of growth at 150 g/ha with Brassica juncea [7] was less than 50%; in the assay on Setaria viridis [8], less than 50%; in the assay on Digitaria sanguinalis [9] it was less than 50%; in the assay with Echinochloa crus-galli [10], greater than 80%; with Chenopodium album [11], less than 50%; with Echinochloa crus-galli [12], less than 50%. The Ki in assay [13] stood at 5250 µM.
